Bioassay records as filed in PubChem BioAssay.
Only some compounds are listed: those with a hit (about 2.4% of all), similar ones and a draw of the others.
NR2E3 ag-1 = agonists of human nuclear receptor NR2E3 | Q9Y5X4 | GST-NR2E3/biotin-RetCOR TR-FRET, 1536-well | inhibition of corepressor binding, % at 4.78 µM | 0.12% of 320,000 active;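 active means percent inhibition above the cutoff of mean plus 3 SD of all tested compounds, set per screening campaign, cut at about 20% in these data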;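 further: 0% = DMSO wells and 100% = biotin wells as full block of FRET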
Target sequence (Q9Y5X4 whole entry, looked up): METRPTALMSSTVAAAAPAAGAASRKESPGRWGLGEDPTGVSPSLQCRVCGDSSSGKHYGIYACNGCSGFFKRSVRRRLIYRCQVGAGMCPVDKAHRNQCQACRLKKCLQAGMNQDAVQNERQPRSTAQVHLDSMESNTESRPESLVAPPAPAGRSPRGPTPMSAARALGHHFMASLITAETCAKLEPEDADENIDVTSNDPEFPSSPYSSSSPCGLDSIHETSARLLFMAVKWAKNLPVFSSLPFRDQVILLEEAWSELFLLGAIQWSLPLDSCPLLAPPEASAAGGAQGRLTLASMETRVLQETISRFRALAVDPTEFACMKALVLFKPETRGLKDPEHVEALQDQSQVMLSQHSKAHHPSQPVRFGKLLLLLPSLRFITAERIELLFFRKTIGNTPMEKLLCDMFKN
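Test system – NR2E3–RetCOR corepressor complex · Quantity – NR2E3 fusion 1.35 nM · Buffer or medium – Tris pH 7.5 · Incubation – Compound–protein incubation for 5 h at 4 °C · Technique – TR-FRET, Eu(K)-anti-GST donor, streptavidin-D2 acceptor, ex 340, em 617/671 nm · Evaluation – percent inhibition of 671/617 nm emission ratio versus biotin and DMSO controls · Plate – 1536-well format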
697 NFkB inh = lowers PMA/ionomycin-induced NF-kB signal in 697 B cells; 697 B-cell NF-kB luciferase reporter, 16 h; inhibition, % at 4 µM; 0.33% of 330,000 active; in the data active means inhibition above about 35%
aDG glyco up = alpha-DG glycosylation activation. Pro5-aDG cells, alpha-DG glycosylation AlphaScreen (IIH6); 0% Pro5, 100% B10-LARGE cell signal. activation, % at 10 µM. 0.22% of 360,000 active;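 active means activation of at least 8% versus controls, or a plate z-score of at least 8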;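 further: Pro5 are CHO cells carrying HIG-tagged alpha-DG that lacks glycosylation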
NR2E3 ag-2 = agonists of human NR2E3 nuclear receptor; Q9Y5X4; AID 602229; CHO-S Gal4-NCOR/VP16-NR2E3 two-hybrid, luciferase; 0.35% of 360,000 active; inhibition of corepressor binding, % at 3.98 µM;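 active means inhibition above the mean of all tested compounds plus 3 SD, cut at about 70% in these data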;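 further: 0% = DMSO with NR2E3 transfected cells and 100% = cells lacking NR2E3 construct; higher means lower luciferase signal from less NR2E3 corepressor binding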
MPTP inh = blocks calcium-induced mitochondrial swelling; inhibition, % at 10 µM; isolated mouse mitochondria, Ca2+ swelling absorbance, 30 min; AID 602449; 1.4% of 360,000 active;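 active means inhibition of 50% or more, scaled per plate between neutral and stimulator controls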;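 further: 0% = DMSO wells given calcium and 100% = 1 mM EGTA wells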
Jurkat NFkB inh = inhibitors of the PMA/ionomycin-induced NF-kB reporter in Jurkat cells. PMA/ionomycin-induced NF-kB luciferase reporter, luminescence. inhibition, % at 4 µM. 0.53% of 330,000 active; in the data active means inhibition above about 50%
697 NFkB conf = lowers PMA/ionomycin-induced NF-kB signal in 697 B cells; shares compounds with 697 NFkB inh; 697 B-cell NF-kB luciferase, 16 h; inhibition, % at 4 µM; 35% of 2,000 active; AID 449746; in the data active means inhibition mostly above about 28%, no sharp cut-off; inactive means mostly below about 22%
An asterisk follows results filed as active; i = inactive; · = not tested or not shown.

SMILES	NR2E3 ag-1	697 NFkB inh	aDG glyco up	NR2E3 ag-2	MPTP inh	Jurkat NFkB inh	697 NFkB conf
CC1=C(C(=O)N(C(C)C)C(C)C)CC(CC(=O)NCC2CCCCC2)C(=O)N1Cc1ccc(C(C)(C)C)cc1 (stereo not given)	·	·	0	30	0	·	·
CC(=O)C1=C(C)NC(SCC(N)=O)=C(C#N)C1CC(C)C (stereo not given)	4	-3	0	-1	-1	-7	·
CCc1cc(=O)[nH]c(SCC(=O)N2CCOCC2)n1	-2	10	0	9	0	12	·
Nc1c(-c2cccs2)cnc2c(-c3ccc(F)cc3)cnn12	0	-319	0	-168	2	-147	-358
Cc1c(/C=N/NC(=O)c2cccs2)c2ccccc2n1Cc1ccccc1Cl	3	i	0	-17	2	-46	3
CCOc1ccccc1NC(=O)CSc1nnnn1C1CCCC1	0	8	0	-18	0	2	·
Cn1c(=O)[nH]c(=O)c2c1nc(N1CCOCC1)n2CCc1ccccc1	3	47*	0	-15	0	-24	7
Cc1ccc2c(c1)COc1c3ccc(C(=O)N[C@@H](C)CO)cc3nn1-2	-3	-290	0	-83	-1	-120	-271
O=C(COc1ccccc1)NCc1ccccc1	1	-1	0	-22	1	-4	·
CN(C)C/C=C/C(O)(c1ccccc1)c1ccccc1	-1	7	0	7	1	0	·
CC(C)(CSc1ncccn1)NS(=O)(=O)c1ccccc1	0	39*	0	-10	-1	3	6
O=C(Nc1ccc(-c2noc(-c3cccs3)n2)cc1)c1cccnc1	-1	-289	0	-115	-3	-101	-280
COc1cc(OC)cc(-c2cc3nc(C)c(CCC(=O)Nc4nc(C)cs4)c(C)n3n2)c1	3	36*	0	7	2	10	39*
O=C(Nc1nc2ccccc2s1)c1ccc(F)cc1	0	-343	0	-180	-1	-150	-351
CCCN(C(=O)COC(=O)c1nc2nccc(C)n2n1)C1CCS(=O)(=O)C1 (stereo not given)	·	·	0	-24	-4	·	·
CCCCn1c(N)c(N(Cc2ccccc2OC)C(=O)COc2ccc(C)cc2)c(=O)[nH]c1=O	-3	-9	0	-29	1	-2	·
CC(=O)Nc1cccc(-c2csc(C(C)(O)c3cccc(F)c3)n2)c1 (stereo not given)	·	·	0	-28	0	·	·
Cn1c(=O)cc(OCCCC(=O)N2CCCCC2)c2ccccc21	-1	39*	0	-13	-1	-10	42*
COc1ccc(S(=O)(=O)Nc2ccc(NC(C)=O)cc2)cc1	5	13	0	-24	1	7	·
O=C(Nc1ccc(Cl)c(Cl)c1)Nc1ccccc1C(=O)O	5	i	0	-139	28	-136	i
CCC(=O)Nc1ccc2oc(-c3cccc(C)c3)nc2c1	1	-317	0	-133	-1	-127	-395
CCCN1C(=O)/C(=C/c2c(N3CCNC(=O)C3CC(=O)OCC)nc3c(C)cccn3c2=O)SC1=S (stereo not given)	-1	37*	0	15	5	10	36*
Oc1[nH]c2ccccc2c1N=Nc1nc(Nc2ccccc2)nc(N2CCOCC2)n1	2	53*	-1	4	1	-2	52*
COC(=O)c1cc(NC(=O)C2COc3ccccc3O2)ccc1Cl (stereo not given)	-1	12	0	-1	1	-11	·
O=C(CN1C(=O)c2ccccc2S1(=O)=O)c1ccc(OC(F)F)cc1	-1	40*	0	-11	0	17	36*
SMILES	NR2E3 ag-1	697 NFkB inh	aDG glyco up	NR2E3 ag-2	MPTP inh	Jurkat NFkB inh	697 NFkB conf
CC(=O)/C(C#N)=C1\NC(=O)C(Cc2ccccc2Cl)S1 (stereo not given)	-1	i	0	22	0	-28	i
CCc1ccc(S(=O)(=O)Nc2cccc(-c3ccc4nnc(C)n4n3)c2)s1	2	38*	0	0	-1	18	10
Cc1nc2c(-c3ccc(F)cc3)cnn2c(N)c1-c1ccc(F)cc1	0	-357	1	32	-2	-149	-252
COc1ccc(CN(C)C(=O)c2ccc(COc3ccccc3)cc2)c(OC)c1	1	0	0	-14	1	-5	·
CC(C)(C)NC(=O)C1c2ccccc2OCC(=O)N1CCc1ccccc1 (stereo not given)	·	·	0	5	-1	·	·
CCCCNC(=O)NCCN1CCOCC1	2	8	0	-2	2	-15	·
CS(=O)(=O)N(CC(=O)N1CCCC1)c1ccccc1F	0	8	0	-4	-1	7	·
COc1ccc(-c2cccc(-c3cc(=O)oc4cc(OC)cc(OC)c34)c2)cc1	·	-337	0	41	-2	·	-112
Cc1cccc(C(=O)N2CCCCCC2)c1	-3	23	0	-1	0	1	·
CCN1CCN(C(=O)CSc2cc(=O)n(C)c3ccccc23)CC1	-1	14	0	-4	2	8	·
O=C(O)CSc1nnc(-c2ccc(Cl)cc2Cl)n1-c1ccc(Br)cc1	1	1	0	-24	0	1	·
Cc1ccc(-c2cnc(-c3ccncc3)o2)cc1	0	-27	0	-67	-1	-82	·
O=C1CC(c2ccc(F)cc2)CC2=C1C(c1ccc([N+](=O)[O-])o1)Nc1ccccc1N2 (stereo not given)	0	-1	0	5	1	-11	·
COC(=O)Nc1nc2ccc(C(=O)c3cccs3)cc2[nH]1	0	i	0	-27	0	45	-107
O=C(C1=C(O)C(=O)N(CCN2CCOCC2)C1c1ccco1)c1cc2ccccc2o1 (stereo not given)	14	4	0	-10	-1	-3	·
Cc1cc(C)nc(Sc2ccc([N+](=O)[O-])cc2[N+](=O)[O-])n1	1	41*	2	12	0	-14	29*
O=C1c2ccccc2C(=O)C1c1ccnc2ccccc12	1	-262	1	-138	-1	-34	-288
Cc1ccc(-c2nn3c(C)nnc3c3ccccc23)cc1S(=O)(=O)NC(C)(C)CO	1	36*	0	-9	2	-1	61*
CCN(CC)c1nc2ccccc2[nH]c1=O	2	15	0	-14	0	0	·
COc1ccccc1C=Cc1ccnc2ccccc12	·	·	0	-27	0	·	·
